Only some compounds are listed: those with a hit (about 1.2% of all), similar ones and a draw of the others.
S1P4 ag = S1P4 receptor agonists, primary screen, cell-based. AID 1509, 2009. Sphingosine 1-phosphate receptor 4 (Homo sapiens), O95977. activation, % at 4.98 µM. 220,000 tested, 0.35% active. S1P4-expressing cell line, agonist reporter assay; in the data active = activation above about 11%;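 also: 0% = DMSO vehicle and 100% = reference agonist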
Target sequence (O95977 whole entry, looked up): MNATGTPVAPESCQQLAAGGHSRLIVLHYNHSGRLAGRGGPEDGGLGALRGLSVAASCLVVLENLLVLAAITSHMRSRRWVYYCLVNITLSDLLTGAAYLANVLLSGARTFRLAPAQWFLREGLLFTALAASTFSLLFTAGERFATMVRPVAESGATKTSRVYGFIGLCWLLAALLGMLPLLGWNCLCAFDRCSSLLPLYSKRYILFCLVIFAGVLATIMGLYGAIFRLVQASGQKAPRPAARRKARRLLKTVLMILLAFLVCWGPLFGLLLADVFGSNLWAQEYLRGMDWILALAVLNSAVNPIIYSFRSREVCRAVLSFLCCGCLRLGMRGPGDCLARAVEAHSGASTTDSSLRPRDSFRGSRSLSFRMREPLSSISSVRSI
Calb biofilm kill = clotrimazole potentiators killing C. albicans biofilm, primary screen, 4-compound mixtures; C. albicans biofilm persisters + clotrimazole, fluorescence viability; primary screen in compound mixtures of four per well; inhibition, % at 7.6 µM; 120,000 tested, 0.02% active;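 active = inhibition above 30.3% in the primary screen of four-compound pools, then above 30% when the compound was retested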;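 also: compounds exposed to preformed 24 h biofilms for 48 h; 0% = untreated biofilm control and 100% = clotrimazole plus chlorhexidine kill blank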
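System: C. albicans CAF4-2 wild-type biofilms; Medium: RPMI/MOPS medium, pH 7.0; Reagent: Clotrimazole, 50 µg/mL; Times: biofilm formation 24 h, compound exposure 48 h, 37 °C; Detection: 2-h Alamar Blue fluorescence, 535/590 nm excitation/emission; Evaluation: percent inhibition of biofilm viability.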
S1P3 antag = S1P3 receptor antagonists, primary screen, cell-based; CHO S1P3 NFAT-BLA reporter, FRET fluorescence, antagonist mode; inhibition, % at 4.98 µM; 170,000 tested, 0.27% active; AID 485, 2006;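 active = inhibition above the plate cutoff, the mean inhibition of test wells on that plate plus 3 SD, cut at about 28% in these data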;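 also: cells challenged with S1P at its EC80 of 0.8 µM; blue over green emission ratio from cleaved BLA substrate after 4 h stimulation; 0% = S1P-stimulated wells and 100% = unstimulated DMSO-only wells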
S1P4 antagonist = S1P4 receptor antagonists, primary screen, cell-based; inhibition, % at 4.98 µM; 220,000 tested, 0.26% active; Sphingosine 1-phosphate receptor 4 (Homo sapiens), O95977; S1P4-expressing cells, antagonist mode, reporter read-out; AID 1510, 2009; in the data active = inhibition above about 29%;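 also: 0% = wells stimulated with agonist and 100% = vehicle wells without agonist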
Efa HMGR inh = inhibitors of E. faecalis class II HMGR, primary screen, biochemical, Enterococcus faecalis; 190,000 tested, 0.41% active; HMG-CoA reductase (Enterococcus faecalis, mvaE); purified E. faecalis HMGR, NADPH absorbance 340 nm kinetic; inhibition, % at 10 µM;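 active = inhibition above a set limit, the median over all tested compounds plus 3 SD, cut at about 9.5% in these data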;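 also: enzyme runs in reverse so mevalonate oxidation gives rising NADPH absorbance; 0% = complete reaction with DMSO and 100% = background rate lacking mevalonate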
Rad51 HR inh = human RAD51 strand exchange inhibitors, primary screen, biochemical, fluorescence; 200,000 tested, 0.085% active; hRad51 DNA strand exchange, fluorescence dequenching; DNA repair protein RAD51 homolog 1 (Homo sapiens), Q06609; inhibition, % at 10 µM; AID 1385, 2008;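 active = inhibition above 40% at the single screening dose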;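 also: 0% = DMSO control wells and 100% = blanks with heterologous ssDNA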
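Test system: preformed human Rad51 ssDNA filaments. Compound dosing: single dose, 10 µM final compound. Incubation: filaments 15 min 37 °C, then compound 30 min. Technique: FRET fluorescence dequenching, excitation 485 nm, emission 520 nm. Read-out basis: percent inhibition from fluorescence, normalised to plate control and blank means. Benchmarks: plate controls and plate blanks.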
* hit, by the source's call; . = no result given.

SMILES	S1P4 ag	Calb biofilm kill	S1P3 antag	S1P4 antagonist	Efa HMGR inh	Rad51 HR inh
COc1ccc(OC)c(Nc2nc(NCCCN(C)C)nc(N)c2[N+](=O)[O-])c1	1	11	-6	-13	.	41*
CCOc1ccc(-c2nnn(CC(=O)N3CCCC(C)C3)n2)cc1 (stereo not drawn)	1	9	3	-5	13*	-4
O=C(CSc1ncnc2c1nnn2-c1ccc(F)cc1)N1CCN(c2ccccc2)CC1	-2	.	.	-5	.	.
CCCc1nn(C)c(C(=O)Nc2cccc(CC)c2)c1Cl	1	17	19	-8	-1	21
CN(CC(=O)Nc1ccc2c(c1)OCCO2)S(=O)(=O)c1cccc2cccnc12	1	.	-19	-13	-10	7
Cc1nc2c([nH]1)C1(CCN(Cc3ccccc3)CC1)C(C#N)=C(N)O2	0	.	-19	-27	17*	-18
Cc1cccc(C)c1NC(=O)Cn1nnnc1N	2	13	12	-2	13*	-3
O=C(O)/C=C/c1cn(Cc2ccccc2)nc1-c1ccccc1	0	.	.	4	-6	44*
Cc1cccc(C)c1NC(=O)CN	0	5	-8	-3	.	20
N#CC1(c2ccc(NC(=O)c3ccccc3)cc2)CCCC1	0	.	.	8	13*	-2
NC1=NC(=O)S/C1=C\c1ccc(F)cc1	0	14	-16	-24	24*	2
CCn1c(=O)c(C(=O)CN2CCOCC2)c(N)n(Cc2ccccc2)c1=O	-1	.	77*	11	0	-6
CN(C(=O)CCc1nnc(CCCCc2ccccc2)o1)C1CC(C)(C)NC(C)(C)C1	1	20	-8	-10	-5	6
COC(=O)CCC(=O)OC1(C)C(=O)C2=CN(C3CC3)C(c3ccc(OC)cc3)=CC2=C(Br)C1=O (stereo not drawn)	.	.	.	.	.	52*
O=c1c2ccccc2ncn1CCOc1ccccc1[N+](=O)[O-]	-1	6	1	-2	4	1
Cc1cc(/C=N/n2cnnc2)c(C)n1-c1ccc(OCc2ccccc2F)cc1	3	.	68*	-17	0	-7
CCN(CC)c1ccc(N/C(N)=N/c2nc(C(F)(F)F)cc(=O)[nH]2)cc1	2	11	-10	4	-4	2
CC(=O)N(c1cccc(C(F)(F)F)c1)c1nc(/C=C/C(=O)O)cs1	0	7	9	-14	.	40*
O=C1c2cccc3c([N+](=O)[O-])ccc(c23)C(=O)N1c1nccs1	0	.	.	99*	-3	-10
O=C(O)/C(=C\c1cccs1)c1ccccc1	1	28	0	-13	12*	3
Cc1cc(C)nc(SCNC(=O)c2ccccc2)n1	0	12	-43	-13	11*	-5
Cn1c(=O)c(C(=O)CCl)c(N)n(Cc2ccccc2)c1=O	0	16	-5	3	3	1
O=C(NC(NC(=S)Nc1ccccc1C(=O)O)C(Cl)(Cl)Cl)c1ccco1 (stereo not drawn)	0	0	0	-11	-9	.
Cn1c(SCC(=O)Nc2ccc(NC(=O)c3cccs3)cc2)nnc1-c1ccncc1	-5	15	.	-8	11*	-1
O=C(Nc1ccccc1N1CCN(c2ccc(F)cc2)CC1)c1ccccc1	-1	.	62*	-6	2	0
SMILES	S1P4 ag	Calb biofilm kill	S1P3 antag	S1P4 antagonist	Efa HMGR inh	Rad51 HR inh
COCCOC(=O)c1c(NC(=O)CN2CCOCC2)sc(C(N)=O)c1C	-1	.	12	-20	17*	-5
COc1cccc(N2CC(=O)N(c3cccc(OC)c3)CC2=O)c1	0	-8	-10	-14	9.7*	19
O=C(N/N=C/c1cc(Br)cc(Br)c1O)c1cccc(N2CCCC2=O)c1	0	29	8	-8	14*	-21
CCOc1cc(/C=N/NC(N)=O)cc(Br)c1OCC(=O)Nc1cccc2ccccc12	-2	.	.	-8	2	122*
COc1cccc(-n2cc(CNCc3c(C(=O)N(C)C)nc4ccc(Cl)cn34)cn2)c1	0	3	1	8	1	3
Cc1cc(NC(=O)CSc2nnc(-c3ccc(Br)o3)n2Cc2ccccc2)no1	1	.	.	-9	0	-2
O=C1CCC(/C=C/c2ccccc2)=NN1Cc1ccccc1Cl	2	.	.	-4	-4	15
COc1ccc(C(C)=O)cc1COC(=O)C(CO)NS(=O)(=O)c1ccc(Br)cc1 (stereo not drawn)	1	12	-18	-26	1	5
O=C(COC(=O)c1c(Cl)cccc1Cl)Nc1ccccc1Br	3	20	-19	-1	3	1
O=C(CSc1nnc(COc2cccc3cccnc23)o1)N1CCCC1	1	4	-6	4	12*	-9
CC(C)Sc1nnc2n(CCc3ccccc3)c(=O)c3c4c(sc3n12)COC(C)(C)C4	2	.	.	-6	.	-6
CC(=NCCc1c(C)[nH]c2ccc(C)cc12)C1=C(O)CC(c2ccccc2)CC1=O (stereo not drawn)	-1	7	0	9	-3	0
CC(=O)N(CC(=O)Nc1nn(-c2ccccc2)nc1C(N)=O)Cc1ccccc1	-1	.	-54	6	-4	-34
CC(C)(C)[C@H]1C=C(C(=O)N2CCN(Cc3ccc4c(c3)OCO4)CC2)O[C@@H](OCc2ccc(CO)cc2)C1	-1	11	1	23	19*	7
C=CCn1c(Oc2ccccc2)nc2c1c(=O)n(C)c(=O)n2C	1	8	9	-19	16*	-2
C=CCNC(=O)N[C@@H](CCSC)C(=O)OC	-1	.	-3	-19	3	0
COc1ccccc1-c1ccc(=O)n(CC(=O)Nc2ccc(C(=O)N3CCCC3)cc2)n1	2	.	-21	3	-7	-5
CC(=O)N1CCC2(CC1)C(C#N)=C(N)Oc1n[nH]c(C(F)(F)F)c12	3	.	.	8	0	-8
O=C1C(CCCNC(=S)NCc2ccccc2)NC(=S)N1Cc1ccccc1 (stereo not drawn)	0	-15	3	-10	-6	1
Cc1[nH]nc2c1C1(CCC3(CC1)OCCO3)C(C#N)=C(N)O2	-2	.	-9	-20	10*	-6
Cc1cccc(N2CC(=O)N(c3cccc(C)c3)CC2=O)c1	2	.	.	0	-1	2
COC(=O)c1nn(-c2ccc(OC)cc2)c(=O)cc1O	1	15	1	-9	1	-2

From PubChem BioAssay
